# Active and inactive are the calls of the source. The calls are words filed in the database; no cut-off is given here.
# Experiments:
# [1] = tested on: PA-1; test: Cytotoxicity against human PA1 cells at 2 uM after 16 to 30 hrs hrs by microscopic analysis; assay type: functional, cell-based
# Summary of the method: (§1)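 Actively growing (30–50% confluent) cells were given a single 2 μM dose, with DMSO as the vehicle control, for 16 h. They were imaged by microscopy with a 10×10 lens. Triplicate dishes (technical repeats) were trypsinised, diluted and blindly counted on a hemacytometer, averaging the four corner squares to give cells per dish. Treated and control means were compared by two-tailed t-test.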
# [2] = tested on: F9; test: Cytotoxicity against mouse F9 cells at 2 uM after 16 to 30 hrs hrs by microscopic analysis; assay type: functional, cell-based; summary of the method: as §1
# [3] = tested on: HCT-116; test: Cytotoxicity against human HCT116 cells at 2 uM after 16 to 30 hrs hrs by microscopic analysis; assay type: functional, cell-based; summary of the method: as §1
# [4] = molecular target: Lysine-specific histone demethylase 1A (Homo sapiens) (UniProt O60341); test: Inhibition of LSD1 in human PA1 cells assessed as downregulation of OCT4 protein expression at 20 uM after 16 hrs by Western blot analysis; assay type: cell-based
# Summary of the method: (§2)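 PA-1 cells in log-phase growth were exposed to CBB3001 for 16 hours and lysed directly in buffer containing 0.5% SDS. Equalized lysates were Western blotted for SOX2, OCT4, LSD1, H3K4me1/2/3 and histone H3 using specific antibodies, with band quantification.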
# [5] = molecular target: Lysine-specific histone demethylase 1A (Mus musculus) (UniProt Q6ZQ88); test: Inhibition of LSD1 in mouse F9 cells assessed as downregulation of SOX2 protein at 20 to 40 uM by Western blot analysis; assay type: cell-based
# Summary of the method: (§3)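 F9 cells exposed 30 h to a range of concentrations, then lysed directly in 0.5% SDS lysis buffer with protein loads equalized. SOX2 and OCT4 detected by Western blot, actin as loading control, bands quantified.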
# [6] = tested on: HCT-116; test: Effect on H3K4me3 levels in human HCT116 cells at 20 uM after 16 hrs by Western blot analysis; assay type: functional, cell-based
# Summary of the method: (§4)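 HCT116 or PA-1 cells exposed 16 h to a range of concentrations. Total histones extracted. Mono-, di- and trimethylated H3K4 and total histone H3 detected by Western blot with specific antibodies and quantified.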
# [7] = tested on: NIH3T3; test: Growth inhibition of mouse NIH/3T3 cells at 20 to 40 uM after 30 hrs by microscopic analysis; assay type: cell-based; conditions: nih3t3, 30 h
# Summary of the method: (§5)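 F9 or NIH3T3 cells in active growth, exposed 30 h to a range of concentrations with DMSO controls, then imaged by microscope. Triplicate dishes trypsinized and counted blind on a hemacytometer (four corners, mean cells per dish). Control vs treated compared by two-tailed equal-variance t-test.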
# [8] = molecular target: Lysine-specific histone demethylase 1A (Homo sapiens) (UniProt O60341); test: Inhibition of LSD1 in human HCT116 cells assessed as increase in H3K4me1 levels at 20 uM after 16 hrs by Western blot analysis; assay type: cell-based
# Summary of the method: (§6)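 Actively growing HCT116 or PA-1 cells were treated with CBB3001 or DMSO vehicle for 16 hours. Total histones were extracted, and mono-, di- and trimethylated H3K4 and total histone H3 were probed by Western blot with specific antibodies and quantified. Treatments were run in technical triplicate.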
# [9] = molecular target: Lysine-specific histone demethylase 1A (Homo sapiens) (UniProt O60341); test: Inhibition of LSD1 in human PA1 cells assessed as increase in H3K4me2 levels at 20 uM after 16 hrs by Western blot analysis; assay type: cell-based; summary of the method: as §6
# [10] = molecular target: Lysine-specific histone demethylase 1A (Homo sapiens) (UniProt O60341); test: Inhibition of LSD1 in human HCT116 cells assessed as increase in H3K4me2 levels at 20 uM after 16 hrs by Western blot analysis; assay type: cell-based; summary of the method: as §6
# [11] = molecular target: Lysine-specific histone demethylase 1A (Homo sapiens) (UniProt O60341); test: Inhibition of LSD1 in human PA1 cells assessed as increase in H3K4me1 levels at 20 uM after 16 hrs by Western blot analysis; assay type: cell-based; summary of the method: as §6
# [12] = molecular target: Lysine-specific histone demethylase 1A (Mus musculus) (UniProt Q6ZQ88); test: Inhibition of LSD1 in mouse F9 cells assessed as downregulation of OCT4 protein at 20 to 40 uM by Western blot analysis; assay type: cell-based; summary of the method: as §3
# [13] = molecular target: Lysine-specific histone demethylase 1A (Homo sapiens) (UniProt O60341); test: Inhibition of LSD1 in human PA1 cells assessed as downregulation of SOX2 protein at 10 to 40 uM after 16 hrs by Western blot analysis
# [14] = molecular target: Lysine-specific histone demethylase 1A (Homo sapiens) (UniProt O60341); test: Inhibition of LSD1 in human PA1 cells assessed as downregulation of OCT4 protein at 10 to 40 uM after 16 hrs by Western blot analysis
# [15] = tested on: PA-1; test: Reversible growth inhibitory activity of human PA1 cells at 20 to 40 uM preincubated for 24 hrs followed by 24 hrs recovery by microscopic analysis; assay type: functional, cell-based
# Summary of the method: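 PA-1 cells in active growth, exposed 24 h to a range of concentrations. Compound removed, cells washed extensively and regrown 24 h in fresh medium without compound. Cells imaged, then triplicate dishes trypsinized and counted blind on a hemacytometer (four corners). Three independent experiments.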
# [16] = molecular target: Lysine-specific histone demethylase 1A (Homo sapiens) (UniProt O60341); test: Inhibition of LSD1 in human PA1 cells assessed as downregulation of SOX2 protein expression at 20 to 40 uM after 16 hrs by Western blot analysis; assay type: cell-based; summary of the method: as §2
# [17] = tested on: F9; test: Growth inhibition of mouse F9 cells at 20 to 40 uM after 30 hrs by microscopic analysis; assay type: functional, cell-based; summary of the method: as §5
# [18] = tested on: PA-1; test: Effect on H3K4me3 levels in human PA1 cells at 20 uM after 16 hrs by Western blot analysis; assay type: functional, cell-based; summary of the method: as §4
# [19] = tested on: PA-1; test: Cytotoxicity against human PA1 cells assessed as cell growth inhibition at 5 to 20 uM after 12 to 16 hrs by microscopic analysis; assay type: functional, cell-based
# Summary of the method: (§7)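 Actively growing HCT116 or PA-1 cells (30–50% confluent), DMSO vehicle control, exposed 16 h over a range of concentrations. Cells imaged by microscope (10×10 lens). Triplicate dishes trypsinized, diluted, spotted blind on a hemacytometer, four corners counted for mean cells per dish. Treated vs control compared by two-tailed t-test. Three independent experiments.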
# [20] = tested on: HCT-116; test: Cytotoxicity against human HCT116 cells assessed as cell growth inhibition at >40 uM after 16 hrs by microscopic analysis; assay type: functional, cell-based; summary of the method: as §7
Structure (SMILES),Activity [1],Activity [2],Activity [3],inhibition [4],inhibition [5],Activity [6],growth inhibition (GI) [7],inhibition [8],inhibition [9],inhibition [10],inhibition [11],inhibition [12],inhibition [13],inhibition [14],growth inhibition (GI) [15],inhibition [16],growth inhibition (GI) [17],Activity [18],growth inhibition (GI) [19],growth inhibition (GI) [20]
N[C@H]1CC[C@H](N[C@@H]2C[C@H]2c2ccccc2)CC1,Active,Active,Active,,,,,,,,,,,,,,,,,
CC(C)(C)OC(=O)N[C@@H]1C[C@H]1c1ccc(OC(=O)OC(C)(C)C)cc1,,,,Active,Active,inactive,Non-Toxic,Active,Active,Active,Active,Active,Active,Active,inactive,Active,Active,inactive,Active,inactive
